The data set has as its system MS2 coat protein. Put plainly: apparent Kd, MS2 coat protein; higher = weaker binding; RNA-MaP array; tryptophan 2.4 mM where present. The procedure, abridged: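 Apparent Kd: the median of filtered binding-curve fits from single clusters. Designs were transcribed on Illumina sequencing-chip clusters by stalled E. coli RNA polymerase and titrated with SNAP-549-labelled MS2 coat protein from 0.7 or 1.5 nM, doubling to 3 µM, in 100 mM Tris-HCl pH 7.5, 80 mM KCl, 4 mM MgCl2, BSA, DTT, yeast tRNA and Tween-20. Each series ran without and then with constant ligand, and green signal was normalised to red-channel RNA signal and control-cluster median Fmax.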

Setting [1] is: designed as: ON switch for tryptophan, no ligand.
[2] abbreviates: ligand present: tryptophan, designed as: ON switch for tryptophan.
Setting [3] is: designed as: OFF switch for tryptophan, no ligand.
The mark [4] stands for this setting: ligand present: tryptophan, designed as: OFF switch for tryptophan.

For “AGAGUCUAGUCGGCCGCCACUCAUGUCCAAUGGACAUGAGGAUCACCCAUGUACCGAAGGUACAUGAGGACCGGGACUGGACUCA”, the “apparent Kd” value came to 153 nM under setting [1] and 11.7 nM under setting [2].

Regarding “CCUAUGCAGUCGGCCGCCACUGAAAACAGCCUCAAAAUAAAUAUAACAUGAGGAUCACCCAUGUACAGGACCGGGACUGUAUAGG”, the “apparent Kd” value runs as follows: under setting [3], 147 nM; under setting [4], 79.6 nM.

Consider “AGCCACUCGAACAUGGGUGACGAGUGGCAACGAGGACCGGUACGGCCGCCACUCGAAUAAACAUGAGGAUCACCCAUGUACAAAU”, for which the “apparent Kd” value came to 292 nM under setting [1] and 214 nM under setting [2].

On to “AAUACCGGAUCGGCCGCCACUGGUUGGCCCUGUGUACAUGAGGAUCACCCAUGUCCAUCCCAGACCAGGACCGGGAUCUUUGUGU”, for which the “apparent Kd” value is, setting by setting: under setting [1], 15.8 nM; under setting [2], 10.4 nM.

“GCAUCCUAGUCGGCCGCCACUGGUAUGAACACCUUCACCCGUGUGCACAUGAGGAUCACCCAUGUUAGGACCGGGACUAGGAUGC”: the “apparent Kd” value is, setting by setting: under setting [1], 9.03 nM; under setting [2], 9.3 nM.

As for “GUUAUUAGAAAACUAAUAACAGUGGGUGAACGAGGACCGGUACGGCCGCCACUCGGACAUGAGGAUCACCCAUGUCCAUGUGAAA”, the “apparent Kd” value under setting [3] stood at 15.4 nM and the “apparent Kd” value under setting [4] was 32.7 nM.

“CUAUAAGUACCGGUCCUCAGAUCCUCAUGACGAGGACCGGUACGGCCGCCACUCGAAACAUGAGGAUCACCCAUGUAAUAAUAUU”: the “apparent Kd” value is, setting by setting: under setting [3], 20.2 nM; under setting [4], 19.3 nM.

For the sequence “GGGUGGUAGGCGGCCGCCACUGAUUUUCAUUCCUGGAUGACAUGAGGAUCACCCAUGUUUACGGGCAGGACCGGGCCUGCUGUGG”, the “apparent Kd” value was determined as 57.3 nM under setting [1] and 46.5 nM under setting [2].

Regarding “CACGAAAGAUCGGCCGCCACUAUUUGAUGUGUUCUUUCACAUGAGGAUCACCCAUGUUCUUAUUUUAGGACCGGGAUUGAGCGUG”, the “apparent Kd” value was found to be 94.8 nM under setting [3] and 69.3 nM under setting [4].

As to “UCGUUGAAGUCGGCCGCCACUGAACUCAUGUUCAACAUGAGGAUCACCCAUGUACCUUAUUUUAACAGGACCGGGACUUUGACGA”, the “apparent Kd” value came to 167 nM under setting [3] and 156 nM under setting [4].

For “GGCAAAAGGUCGGCCGCCACUGUAGGAUGUGUUCUUUCACAUGAGGAUCACCCAUGUUGUUAUUAUAGGACCGGGAUUUUAGGAC”, the “apparent Kd” value is, setting by setting: under setting [3], 21.8 nM; under setting [4], 21.1 nM.

With “AGCACUGUGACGGCCGCCACUAUAUUAGGGUGGUCAGGUUCAUAAAUACAUGAGGAUCACCCAUGUAGGACCGGGUCUCAGUGCA”, the “apparent Kd” value by setting is: under setting [3], 9.48 nM; under setting [4], 9.88 nM.

“AGAAUAUAGUCGGCCGCCACUCUACAUACAUGAGGAUCACCCAUGUUUACAUAGUGAAUAUACAUGAGGACCGGGACAUAGGCAU”: the “apparent Kd” value under setting [1] amounted to 21.8 nM and the “apparent Kd” value under setting [2] is 13.4 nM.

“GGCUAUACUACGGCCGCCACUGAACAUGAGGAUCACCCAUGUAAUGUUCAGAUUUUUUUUUUUUACAGGACCGGGUAGAAUUGCC”: the “apparent Kd” value under setting [1] worked out at 195 nM and the “apparent Kd” value under setting [2] is 104 nM.

Consider “UAAUGCAGGUCGGCCGCCACUACACACAUGAGGAUCACCCAUGUAGUUACUGGGUGAAGUGGCAGUAGGACCGGGACCUGCAUAC”, for which the “apparent Kd” value turned out to be 372 nM under setting [1] and 470 nM under setting [2].

For the sequence “AGCACUGUGACGGCCGCCACUACAUAACAUGGGUGGUCAGGUUCAUUACAUGAGGAUCACCCAUGUAGGACCGGGUCUCAGUGCA”, the “apparent Kd” value was found to be 10.1 nM under setting [3] and 8.35 nM under setting [4].

On to “GGUGGACUUUCGGCCGCCACUGAGAGAGUCGUGUGAACAUGAGGAUCACCCAUGUAAUAUAUAUACAGGACCGGGAGGGUUGUCC”, for which the “apparent Kd” value stood at 15.9 nM under setting [3] and 15.9 nM under setting [4].

With “UUAAUUAUUGAAUCGUAUUGGUAUUAAGAACGAGGACCGGUACGGCCGCCACUCGUGAUAUACAUGAGGAUCACCCAUGUUAGCA”, the “apparent Kd” value by setting is: under setting [1], 14.8 nM; under setting [2], 14 nM.

In the case of “GAUAUACGUGCGGCCGCCACUGAGUGGCGGGCGUGUCGAGUUACAUGAGGAUCACCCAUGUCACUCAGGACCGGGCACGGAAUUU”, the “apparent Kd” value by setting is: under setting [3], 9.98 nM; under setting [4], 11.4 nM.

Take “AACAUGAGGAUCACCCAUGUGUCCUCGAAACGAGGACCGGUACGGCCGCCACUCGGCGUAUGUUGACGAAAAGUCAGCAUACGCA”: the “apparent Kd” value reads like this: under setting [3], 192 nM; under setting [4], 737 nM.

Regarding “UAAACUACACAUGAGGAUCACCCAUGUGGCCGAGGACCGGUACGGCCGCCACUCGUGUGUUAAUAAUAGAACUGCAAGGUUCUGU”, the “apparent Kd” value by setting is: under setting [1], 183 nM; under setting [2], 75.2 nM.

Consider “CGAAUAUAGACGGCCGCCACUCUACAAACAUGAGGAUCACCCAUGUUCACAUAGUGGAAACACAUGAGGACCGGGUCAUAGGCUU”, for which the “apparent Kd” value is, setting by setting: under setting [1], 22.6 nM; under setting [2], 17.1 nM.

Take “CCUAUGCAGUCGGCCGCCACUGAACAUGAGGAUCACCCAUGUAAUUAAAAUUAAGGUCCUAAAAUCAGGACCGGGACUGUAUAGG”: the “apparent Kd” value by setting is: under setting [3], 38.5 nM; under setting [4], 237 nM.

For the sequence “UAACAUGAGGAUCACCCAUGUUUAGAAGAACGAGGACCGGUACGGCCGCCACUCGAAAAGUGGAAGAAAAGAGGGAUAGAAUGAU”, the “apparent Kd” value by setting is: under setting [1], 12.2 nM; under setting [2], 12.6 nM.

By apparent Kd is commonly meant a dissociation constant that holds for the conditions of the assay.

The values above are taken from the EternaBench riboswitch data.
